# From PMC5839514 (MedChemComm, 2017)
# Where two headings read alike, the source gives them in different places.
# Tests used:
# Water solubility = format: physicochemical; details: for Water solubility of hydrochloride salt: hydrochloride salts
# cyclin D1 = test: Western blot of cyclin D1 in LS174T cells; format: cell-based; details: 300 nM
# In short: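 LS174T colon cancer cells were exposed to test compound at 300 nM. Lysates were immunoblotted with antibodies against cyclin D1, p21Wif1/Cip1 and β-tubulin.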
# [1] = tested on: cyclin-dependent kinase inhibitor p21^Wif1/Cip1; test: Western blot of p21^Wif1/Cip1 in LS174T cells; format: cell-based; details: 300 nM
# [2] = tested on: LS174T colon cancer cells; test: Cell proliferation assay, LS174T colon cancer cells; format: cell-based; details: Table 3
# In short: (§1)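 Cells were kept in RPMI or DMEM with 5% or 10% fetal bovine serum and 1% penicillin/streptomycin. They were plated at 3 × 10^4 cells per well in 12-well plates and treated with DMSO or test compound. After 4 days, cell number and viability were counted on a Vi-Cell viability analyzer. Inhibition is relative to DMSO.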
# HT-29 = test: Cell proliferation assay, HT-29 colon cancer cells; format: cell-based
# In short: as §1
# fibroblast HEL 299 cells = test: Cell proliferation assay, normal fibroblast HEL 299 cells; format: cell-based
# In short: (§2)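 Cells were obtained from a university collaborator and grown in RPMI or DMEM with 5% or 10% fetal bovine serum plus 1% penicillin/streptomycin. The medium for each line is not specified. Cells were seeded at 3 × 10^4 per well and treated with test compound or DMSO. After 4 days, cell number and viability were counted on an automated cell viability analyzer.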
# lung epithelial BEAS-2B = test: Cell proliferation assay, normal lung epithelial BEAS-2B cells; format: cell-based
# In short: as §2
# [3] = tested on: LS174T colon cancer cells; details: cited from earlier work; for Inhibition of proliferation (%) of LS174T cells: Table 1
compound,measurement,setting,value
"CN(C)c1ncc(C#Cc2c(F)cccc2F)c2ncccc12 [Compound 5pp, 8-((2,6-Difluorophenyl)ethynyl)-N,N-dimethyl-1,6-naphthyridin-5-amine]",Water solubility of hydrochloride salt,Water solubility,completely water-soluble
"CN(C)c1ncc(C#Cc2c(F)cccc2F)c2ccccc12 [Compound 5mm, 4-((2,6-Difluorophenyl)ethynyl)-N,N-dimethylisoquinolin-1-amine]",Effect on cyclin D1 (western blot),cyclin D1,inhibited cyclin D1
same,Effect on p21^Wif1/Cip1 (western blot),[1],induced cyclin-dependent kinase inhibitor p21^Wif1/Cip1
"CNc1ncc(C#Cc2c(F)cccc2F)c2ccccc12 [Compound 5nn, 4-((2,6-Difluorophenyl)ethynyl)-N-methylisoquinolin-1-amine]",Effect on cyclin D1 (western blot),cyclin D1,inhibited cyclin D1
same,Effect on p21^Wif1/Cip1 (western blot),[1],induced cyclin-dependent kinase inhibitor p21^Wif1/Cip1
N.N.[Cl][Pt][Cl] [Cisplatin],Percentage inhibition of the proliferation of colon cancer cells,[2]; 1 μM,24.2±5.6%
same,Percentage inhibition of the proliferation of colon cancer cells,[2]; 10 μM,82.1±1.4%
same,Percentage inhibition of the proliferation of colon cancer cells,HT-29; 1 μM,4.4±5.9%
same,Percentage inhibition of the proliferation of colon cancer cells,HT-29; 10 μM,72.7±3.5%
same,Percentage inhibition of the proliferation of normal cells,fibroblast HEL 299 cells; 1 μM,37.5±4.1%
same,Percentage inhibition of the proliferation of normal cells,fibroblast HEL 299 cells; 10 μM,57.8±0.3%
same,Percentage inhibition of the proliferation of normal cells,lung epithelial BEAS-2B; 1 μM,39.2±14.9%
same,Percentage inhibition of the proliferation of normal cells,lung epithelial BEAS-2B; 10 μM,82.4±0.2%
"CN1CCN(c2ncc(C#Cc3c(F)cccc3F)c3ccccc23)CC1.Cl [Compound 5oo, 4-((2,6-Difluorophenyl)ethynyl)-1-(4-methylpiperazin-1-yl)isoquinoline]",Water solubility of hydrochloride salt,Water solubility,completely water-soluble
"CN(C)c1ccc(C#Cc2c(F)cccc2F)cc1 [Compound 2, 4-((2,6-difluorophenyl)ethynyl)-N,N-dimethylaniline]",Effect on cyclin D1 (western blot),cyclin D1,inhibited cyclin D1
same,Effect on p21^Wif1/Cip1 (western blot),[1],induced cyclin-dependent kinase inhibitor p21^Wif1/Cip1
same,Water solubility,Water solubility; parent compound,sparingly water-soluble
same,Inhibition of cell proliferation (%) of colon cancer LS174T cells,"[3]; 30 nM, Table 2",57±1.2%
same,Inhibition of proliferation (%) of LS174T cells,[3]; 100 nM,85.2±0.5%
same,Inhibition of proliferation (%) of LS174T cells,[3]; 1 μM,99.5±0.1%
